In paper PMC6175428 (Journal of Clinical Pharmacology, 2018):
Where two headings read alike, the source gives them in different places.

Assays:
[1] = Urine bioanalysis / renal clearance of semaglutide and SNAC; assay type: in vivo, human; conditions: for CLR (renal clearance): SNAC after 10th dose, geometric mean (CV)
Outline: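 Urine was collected before dosing on day 1 and in fractions after the day-10 dose (0–4, 4–8, 16–24 and 24–36 h) and stored at −20°C. 1% Triton X-100 was added at 1 part per 9 parts urine. Semaglutide and SNAC were measured by the plasma LC-MS/MS assays, with ranges corrected by a factor of 1.111. Renal clearance was reported as the geometric mean (CV) per hepatic function group.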

[2] = assay type: in vivo, human; conditions: for CL/F (total apparent clearance): SNAC after 10th dose, geometric mean (CV)
Outline: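 Adults with hepatic function graded by Child-Pugh took one oral tablet daily for 10 days: 5 mg for 5 days, then 10 mg for 5 days. Each tablet held 300 mg SNAC and was taken with 120 mL water after a ≥6 h fast. Plasma was sampled within 24 h after dosing on days 1 and 10 into K3-EDTA and stored at −20°C. LC-MS/MS used in-line solid-phase preparation and internal-standard peak area ratios, with an LLOQ of 5.00 ng/mL.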

plasma protein = assay: Plasma protein binding of SNAC; assay type: in vitro ADME, human
Outline: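 Plasma protein binding measured ex vivo by rapid equilibrium dialysis on blood drawn 30 minutes after the day-10 dose. Subjects with normal hepatic function or mild, moderate or severe hepatic impairment received the oral semaglutide/SNAC co-formulation for 10 consecutive days. Food and liquid were withheld for 30 minutes post-dose. The read-out is the fraction of unbound SNAC per subject, summarised as a median per group.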

[3] = subcutaneous once-daily liraglutide; cited from earlier work
[4] = mild hepatic impairment (n = 12)
[5] = moderate hepatic impairment (n = 12)
[6] = normal hepatic function (n = 24)
[7] = severe hepatic impairment (n = 8)

CC[C@H](C)[C@H](NC(=O)[C@H](Cc1ccccc1)NC(=O)[C@H](CCC(=O)O)NC(=O)[C@H](CCCCNC(=O)COCCOCCNC(=O)COCCOCCNC(=O)CC[C@H](NC(=O)CCCCCCCCCCCCCCCCC(=O)O)C(=O)O)NC(=O)[C@H](C)NC(=O)[C@H](C)NC(=O)[C@H](CCC(N)=O)NC(=O)CNC(=O)[C@H](CCC(=O)O)NC(=O)[C@H](CC(C)C)NC(=O)[C@H](Cc1ccc(O)cc1)NC(=O)[C@H](CO)NC(=O)[C@H](CO)NC(=O)[C@@H](NC(=O)[C@H](CC(=O)O)NC(=O)[C@H](CO)NC(=O)[C@@H](NC(=O)[C@H](Cc1ccccc1)NC(=O)[C@@H](NC(=O)CNC(=O)[C@H](CCC(=O)O)NC(=O)C(C)(C)NC(=O)[C@@H](N)Cc1cnc[nH]1)[C@@H](C)O)[C@@H](C)O)C(C)C)C(=O)N[C@@H](C)C(=O)N[C@@H](Cc1c[nH]c2ccccc12)C(=O)N[C@@H](CC(C)C)C(=O)N[C@H](C(=O)N[C@@H](CCCNC(=N)N)C(=O)NCC(=O)N[C@@H](CCCNC(=N)N)C(=O)NCC(=O)O)C(C)C [Semaglutide, reference compound]
Semaglutide in urine samples ([1]; subjects with normal hepatic function and all hepatic impairment groups): not detected

O=C([O-])CCCCCCCNC(=O)c1ccccc1O.[Na+] [SNAC, sodium N‐(8‐[2‐hydroxybenzoyl]amino) caprylate]
CLR (renal clearance) [1, 4]: 0.075 (125.3) L/h
CLR (renal clearance) [1, 5]: 0.054 (73.98) L/h
CLR (renal clearance) [1, 6]: 0.076 (109.0) L/h
CLR (renal clearance) [1, 7]: 0.111 (88.52) L/h
Estimated mean CLR of SNAC, range across groups ([1]; range of estimated means with 95%CI across hepatic function groups): 0.052 [95%CI, 0.036–0.076]–0.096 [95%CI, 0.059–0.157] L/h
CL/F (total apparent clearance) [2, 4]: 195.6 (24.2) L/h
CL/F (total apparent clearance) [2, 5]: 105.1 (63.1) L/h
CL/F (total apparent clearance) [2, 6]: 275.8 (27.9) L/h
CL/F (total apparent clearance) [2, 7]: 78.5 (36.4) L/h
Median tmax of SNAC ([2]; across the 4 hepatic function groups): approximately 0.5 hours
Accumulation of SNAC ([2]; day 1 vs day 10 exposure, any hepatic function group): No accumulation
Median fraction of unbound SNAC (plasma protein; across the hepatic function groups, samples 30 minutes after dosing on day 10): less than 1%
Plasma protein binding of SNAC (plasma protein; all subjects across hepatic function groups): more than 99%

liraglutide
Drug exposure with impaired liver function [3]: not increased
